What is called IC50 is the point on the concentration scale where inhibition reaches its midpoint.

The test system of data set [1] is Human immunodeficiency virus 1. The experiment in a line: Antiviral activity against HIV1 ZM55F.PB28a infected in human TZM-b1 cells assessed as inhibition of viral infection after 2 days postinfection by luciferase reporter gene assay. It is filed as functional, organism-based. The following applies: Human immunodeficiency virus 1, ZM55F.PB28a, TZM-b1, 48 h. A digest of the protocol:
(§1)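 Single-round infection of TZM-bl cells with 200 TCID50 of virus in the presence of varying compound concentrations, top concentration 15 µM. After 2 days, medium was removed and Bright-Glo reagent added to read luminescence. IC50 is the concentration giving 50% reduction in luciferase RLU relative to virus-control wells.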
On the technique in general: A reporter such as luciferase makes a cellular process visible.

For data set [2], the system named is Human immunodeficiency virus 1. The experiment in a line: Antiviral activity against HIV1 Du123.6 infected in human TZM-b1 cells assessed as inhibition of viral infection after 2 days postinfection by luciferase reporter gene assay. It is filed as functional, organism-based. To be noted: Human immunodeficiency virus 1, Du123.6, TZM-b1, 48 h. A digest of the protocol:
as §1

Data set [3] relates to Human immunodeficiency virus 1. Briefly: Antiviral activity against HIV1 5768.4 infected in human TZM-b1 cells assessed as inhibition of viral infection after 2 days postinfection by luciferase reporter gene assay. It is filed as functional, organism-based. To be noted: Human immunodeficiency virus 1, 5768.4, TZM-b1, 48 h. A digest of the protocol:
as §1

The test system of data set [4] is Human immunodeficiency virus 1. Briefly: Antiviral activity against HIV1 ZM214M.PL15 infected in human TZM-b1 cells assessed as inhibition of viral infection after 2 days postinfection by luciferase reporter gene assay. The format is functional, organism-based. The following applies: Human immunodeficiency virus 1, ZM214M.PL15, TZM-b1, 48 h. A digest of the protocol:
as §1

Data set [5] relates to Human immunodeficiency virus 1. The experiment in a line: Antiviral activity against HIV1 Q842.d12 infected in human TZM-b1 cells assessed as inhibition of viral infection after 2 days postinfection by luciferase reporter gene assay. It is filed as functional, organism-based. The following applies: Human immunodeficiency virus 1, Q842.d12, TZM-b1, 48 h. A digest of the protocol:
as §1

The test system of data set [6] is Human immunodeficiency virus 1. The experiment in a line: Antiviral activity against HIV1 REJO4541.67 infected in human TZM-b1 cells assessed as inhibition of viral infection after 2 days postinfection by luciferase reporter gene assay. To be noted: Human immunodeficiency virus 1, REJO4541.67, TZM-b1, 48 h. It is filed as functional, organism-based. The method in brief:
as §1

In data set [7] the test system is Human immunodeficiency virus 1. Briefly: Antiviral activity against HIV1 SS1196.1 infected in human TZM-b1 cells assessed as inhibition of viral infection after 2 days postinfection by luciferase reporter gene assay. The format is functional, organism-based. The following applies: Human immunodeficiency virus 1, SS1196.1, TZM-b1, 48 h. A digest of the protocol:
as §1

The subject of data set [8] is Human immunodeficiency virus 1. Briefly: Antiviral activity against HIV1 Q769.d22 infected in human TZM-b1 cells assessed as inhibition of viral infection after 2 days postinfection by luciferase reporter gene assay. To be noted: Human immunodeficiency virus 1, Q769.d22, TZM-b1, 48 h. It is filed as functional, organism-based. A digest of the protocol:
as §1

Data set [9] is described as follows: Cytotoxicity against human TZM-bl cells at 15 uM after 2 days by trypan blue exclusion assay. The format is cell-based. The following applies: 48 h.
The subject of data set [10] is Human immunodeficiency virus 1. The experiment in a line: Antiviral activity against HIV1 Q23.71 infected in human TZM-b1 cells assessed as inhibition of viral infection after 2 days postinfection by luciferase reporter gene assay. To be noted: Human immunodeficiency virus 1, Q23.71, TZM-b1, 48 h. It is filed as functional, organism-based. A digest of the protocol:
as §1

Data set [11] deals with Human immunodeficiency virus 1. Briefly: Antiviral activity against HIV1 Q168.a2 infected in human TZM-b1 cells assessed as inhibition of viral infection after 2 days postinfection by luciferase reporter gene assay. It is filed as functional, organism-based. To be noted: Human immunodeficiency virus 1, Q168.a2, TZM-b1, 48 h. A digest of the protocol: as §1
In data set [12] the test system is Human immunodeficiency virus 1. The experiment in a line: Antiviral activity against HIV1 NL4-3 infected in human TZM-b1 cells assessed as inhibition of viral infection after 2 days postinfection by luciferase reporter gene assay. The format is functional, organism-based. To be noted: Human immunodeficiency virus 1, NL4-3, TZM-b1, 48 h. The method in brief: as §1

The subject of data set [13] is Human immunodeficiency virus 1. The experiment in a line: Antiviral activity against HIV1 ZM197M.PB7 infected in human TZM-b1 cells assessed as inhibition of viral infection after 2 days postinfection by luciferase reporter gene assay. To be noted: Human immunodeficiency virus 1, ZM197M.PB7, TZM-b1, 48 h. The format is functional, organism-based. The method in brief:
as §1

For data set [14], the system named is Human immunodeficiency virus 1. Briefly: Antiviral activity against HIV1 TRO.11 infected in human TZM-b1 cells assessed as inhibition of viral infection after 2 days postinfection by luciferase reporter gene assay. It is filed as functional, organism-based. To be noted: Human immunodeficiency virus 1, TRO.11, TZM-b1, 48 h. A digest of the protocol:
as §1

Data set [15] relates to Human immunodeficiency virus 1. Briefly: Antiviral activity against HIV1 ZM109F.PB4 infected in human TZM-b1 cells assessed as inhibition of viral infection after 2 days postinfection by luciferase reporter gene assay. To be noted: Human immunodeficiency virus 1, ZM109F.PB4, TZM-b1, 48 h. The format is functional, organism-based. A digest of the protocol:
as §1

The test system of data set [16] is Human immunodeficiency virus 1. The experiment in a line: Antiviral activity against HIV1 Q259.d2.17 infected in human TZM-b1 cells assessed as inhibition of viral infection after 2 days postinfection by luciferase reporter gene assay. To be noted: Human immunodeficiency virus 1, Q259.d2.17, TZM-b1, 48 h. It is filed as functional, organism-based. A digest of the protocol:
as §1

Data set [17] deals with Human immunodeficiency virus 1. The experiment in a line: Antiviral activity against HIV1 Du422.1 infected in human TZM-b1 cells assessed as inhibition of viral infection after 2 days postinfection by luciferase reporter gene assay. The format is functional, organism-based. To be noted: Human immunodeficiency virus 1, Du422.1, TZM-b1, 48 h. The method in brief: as §1
In data set [18] the test system is Human immunodeficiency virus 1. The experiment in a line: Antiviral activity against HIV1 CAP.2.00.G3 infected in human TZM-b1 cells assessed as inhibition of viral infection after 2 days postinfection by luciferase reporter gene assay. It is filed as functional, organism-based. The following applies: Human immunodeficiency virus 1, CAP.2.00.G3, TZM-b1, 48 h. The method in brief: as §1

Data set [19] has as its system Human immunodeficiency virus 1. Briefly: Antiviral activity against HIV1 Du151.2 infected in human TZM-b1 cells assessed as inhibition of viral infection after 2 days postinfection by luciferase reporter gene assay. The format is functional, organism-based. To be noted: Human immunodeficiency virus 1, Du151.2, TZM-b1, 48 h. The method in brief: as §1
The subject of data set [20] is Human immunodeficiency virus 1. Briefly: Antiviral activity against HIV1 CAP244.2.00.D3 infected in human TZM-b1 cells assessed as inhibition of viral infection after 2 days postinfection by luciferase reporter gene assay. The format is functional, organism-based. The following applies: Human immunodeficiency virus 1, CAP244.2.00.D3, TZM-b1, 48 h. A digest of the protocol:
as §1

Data set [21] deals with Human immunodeficiency virus 1. The experiment in a line: Antiviral activity against HIV1 QH0515.1 infected in human TZM-b1 cells assessed as inhibition of viral infection after 2 days postinfection by luciferase reporter gene assay. The format is functional, organism-based. The following applies: Human immunodeficiency virus 1, QH0515.1, TZM-b1, 48 h. The method in brief:
as §1

Data set [22] deals with Human immunodeficiency virus 1. The experiment in a line: Antiviral activity against HIV1 RHPA4259.7 infected in human TZM-b1 cells assessed as inhibition of viral infection after 2 days postinfection by luciferase reporter gene assay. The format is functional, organism-based. To be noted: Human immunodeficiency virus 1, RHPA4259.7, TZM-b1, 48 h. The method in brief:
as §1

Data set [23] can be described thus: Cytotoxicity against human TZM-bl cells after 2 days by trypan blue exclusion assay. The format is cell-based. To be noted: 48 h.
Data set [24] relates to Human immunodeficiency virus 1. Briefly: Antiviral activity against HIV1 Q461.e2 infected in human TZM-b1 cells assessed as inhibition of viral infection after 2 days postinfection by luciferase reporter gene assay. The format is functional, organism-based. To be noted: Human immunodeficiency virus 1, Q461.e2, TZM-b1, 48 h. A digest of the protocol:
as §1

For data set [25], the target named is Envelope glycoprotein gp160 (Human immunodeficiency virus type 1 group M subtype B (isolate YU-2)(HIV-1)) (UniProt P35961). Briefly: Inhibition of HIV1 (isolate YU2) envelope glycoprotein 120-mediated membrane fusion between virus-transfected african green monkey COS cells and human TZM-bl cells by luciferase-based cell-cell fusion assay in presence of IC9564. To be noted: Human immunodeficiency virus type 1 (isolate YU2).
Sequence of Envelope glycoprotein gp160 (Human immunodeficiency virus type 1 group M subtype B (isolate YU-2)(HIV-1)) (P35961 whole entry, the tested form may be a part): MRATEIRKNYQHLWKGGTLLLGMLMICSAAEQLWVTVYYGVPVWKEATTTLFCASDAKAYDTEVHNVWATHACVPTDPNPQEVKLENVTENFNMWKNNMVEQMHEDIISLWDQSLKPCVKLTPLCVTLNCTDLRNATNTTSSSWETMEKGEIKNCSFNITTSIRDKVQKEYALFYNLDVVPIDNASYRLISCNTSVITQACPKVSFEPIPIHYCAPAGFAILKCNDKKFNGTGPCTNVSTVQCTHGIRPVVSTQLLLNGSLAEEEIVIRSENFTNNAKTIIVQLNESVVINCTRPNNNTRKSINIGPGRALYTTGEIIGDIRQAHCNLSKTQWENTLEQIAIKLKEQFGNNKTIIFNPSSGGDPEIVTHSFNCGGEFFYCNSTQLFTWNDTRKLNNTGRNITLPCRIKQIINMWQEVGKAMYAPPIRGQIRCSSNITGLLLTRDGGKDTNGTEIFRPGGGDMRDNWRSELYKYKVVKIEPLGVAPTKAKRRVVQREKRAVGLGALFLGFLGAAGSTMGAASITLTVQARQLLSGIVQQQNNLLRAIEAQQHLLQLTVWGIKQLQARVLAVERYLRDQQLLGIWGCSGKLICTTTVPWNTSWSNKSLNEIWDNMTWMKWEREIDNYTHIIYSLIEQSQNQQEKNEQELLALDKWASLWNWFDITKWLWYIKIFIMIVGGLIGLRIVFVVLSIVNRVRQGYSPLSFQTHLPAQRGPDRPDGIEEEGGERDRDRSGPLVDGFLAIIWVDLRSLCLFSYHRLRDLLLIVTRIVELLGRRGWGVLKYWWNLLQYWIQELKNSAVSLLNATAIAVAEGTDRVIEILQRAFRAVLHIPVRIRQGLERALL

enfuvirtide: the IC50 in data set [1] was found to be 710 nM; in [2], 330 nM; in [3], 1450 nM; in [4] it was 2670 nM; in data set [5], 2450 nM; in data set [6], 1110 nM. The half-inhibitory concentration (IC50) came to 1020 nM in [7]; 2230 nM in [8]; 910 nM in data set [10]; 780 nM in [11]; 1910 nM in [12]; 2230 nM in data set [13]. For the same compound, the IC50 in data set [14] is 1670 nM; in data set [15], 90 nM; in [16] it was 1010 nM; in data set [17], 560 nM; in data set [18] it was 2230 nM; in [19], 450 nM. For the same compound, the IC50 in [20] was 1830 nM; in data set [21], 2230 nM; in [22] it was 760 nM; in [23] it was > 50000 nM; in [24], 1740 nM. In [9], the Activity result was “Non-toxic”.
`Cc1ccc(-c2ccc3c(c2)C=C(C(=O)Nc2ccc(C[N+](C)(C)C4CCOCC4)cc2)CCC3)cc1`: the Activity in [25] was 0.053 ng/mL.

The values are drawn from ChEMBL document CHEMBL1152462, “Betulinic acid derivatives that target gp120 and inhibit multiple genetic subtypes of human immunodeficiency virus type 1” (Antimicrob Agents Chemother, 2008).
